From ChEMBL document CHEMBL3272036, “Reactions of 2-acyloxyisobutyryl halides with nucleosides. Synthesis and biological evaluation of some 3"-acyl and 3',5'-diacyl derivatives of 1-beta-D-arabinofuranosylcytosine” (J Med Chem, 1976)
In brackets after ≈: the same amount, converted by molar mass. Activity calls are given as the source filed them. The calls are words filed in the database; no cut-off is given here.

Assays:
HeLa = assay: Cytotoxicity against human HeLa cells after 48 hrs by Coulter counter analysis; format: functional; conditions: read-out: ED50 (the source's name)
Vaccinia virus = assay: Antiviral activity against Vaccinia virus IHD infected in African green monkey BGM cells assessed as plaque reduction measured on day 5 by disk diffusion assay; format: functional; conditions: Orthopoxvirus vaccinia, 120 h, read-out: ED50 (the source's name)
Herpesviridae sp. = assay: Antiviral activity against Herpes Simplex virus HF infected in African green monkey BGM cells assessed as plaque reduction measured on day 5 by disk diffusion assay; format: functional; conditions: 120 h, read-out: ED50 (the source's name)
L1210 [1] = assay: Antitumor activity against mouse L1210 cells allografted in BDF1 mouse assessed as increase in life span at 200 mg/kg, ip administered as single dose relative to vehicle-treated control; format: functional; conditions: route intraperitoneal
How it was run: (§1)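 Single intraperitoneal injection given 24 h after the leukemic cells were introduced, at 100, 200, 500 or 1000 mg/kg. Read-out is % increase in life span (ILS), with the count of 30-day survivors per group recorded (group sizes 7–8 mice).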

L1210 [2] = assay: Antitumor activity against mouse L1210 cells allografted in BDF1 mouse assessed as survival at 200 mg/kg, ip administered as single dose measured on day 30 relative to vehicle-treated control; format: functional, organism-based; design: dose 200 mg/kg
How it was run: (§2)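 Leukemic L1210 cells were introduced into mice. Each compound was then given as a single intraperitoneal injection 24 h later. Activity is expressed as % increase in life span (ILS), with the count of 30-day survivors per group. Doses tested were 100, 200, 500 and 1000 mg/kg.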

L1210 [3] = assay: Antitumor activity against mouse L1210 cells allografted in BDF1 mouse assessed as increase in life span at 1000 mg/kg, ip administered as single dose relative to vehicle-treated control; format: functional; conditions: route intraperitoneal; how it was run: as §1
L1210 [4] = assay: Antitumor activity against mouse L1210 cells allografted in BDF1 mouse assessed as increase in life span at 500 mg/kg, ip administered as single dose relative to vehicle-treated control; format: functional; conditions: route intraperitoneal; how it was run: as §1
L1210 [5] = assay: Antitumor activity against mouse L1210 cells allografted in BDF1 mouse assessed as survival at 500 mg/kg, ip administered as single dose measured on day 30 relative to vehicle-treated control; format: functional, organism-based; design: dose 500 mg/kg; how it was run: as §2
L1210 [6] = assay: Antitumor activity against mouse L1210 cells allografted in BDF1 mouse assessed as survival at 100 mg/kg, ip administered as single dose measured on day 30 relative to vehicle-treated control; format: functional, organism-based; design: dose 100 mg/kg; how it was run: as §2
L1210 [7] = assay: Antitumor activity against mouse L1210 cells allografted in BDF1 mouse assessed as increase in life span at 100 mg/kg, ip administered as single dose relative to vehicle-treated control; format: functional; conditions: route intraperitoneal; how it was run: as §1
L1210 [8] = assay: Antitumor activity against mouse L1210 cells allografted in BDF1 mouse assessed as survival at 1000 mg/kg, ip administered as single dose measured on day 30 relative to vehicle-treated control; format: functional, organism-based; design: dose 1000 mg/kg; how it was run: as §2

| SMILES | EC50 (HeLa) | EC50 (Vaccinia virus) | EC50 (Herpesviridae sp.) | ILS at 200 mg/kg (L1210 [1]) | Activity (L1210 [2]) | ILS at 1000 mg/kg (L1210 [3]) | ILS at 500 mg/kg (L1210 [4]) | Activity (L1210 [5]) | Activity (L1210 [6]) | ILS at 100 mg/kg (L1210 [7]) | Activity (L1210 [8]) |
| --- | --- | --- | --- | --- | --- | --- | --- | --- | --- | --- | --- |
| Cl.Nc1ccn([C@@H]2O[C@H](CO)[C@@H](OC(=O)Cc3ccccc3)[C@@H]2O)c(=O)n1 | 0.11 µg/mL | 0.46 µM | 1.5 µM | 8% | inactive | – | – | – | – | – | – |
| C=CCCCCCCCC(=O)OC[C@H]1O[C@@H](n2ccc(N)nc2=O)[C@@H](O)[C@@H]1OC(=O)CCCCCCCC=C.Cl | 0.1 µg/mL | – | – | – | – | – | – | – | – | – | – |
| CCCCCCCCCCCCCCCC(=O)OC[C@H]1O[C@@H](n2ccc(N)nc2=O)[C@@H](O)[C@@H]1OC(=O)CCCCCCCCCCCCCCC | > 10 µg/mL | 30 µM | > 30 µM | > 255% | – | > 237% | – | – | – | – | – |
| Cl.Nc1ccn([C@@H]2O[C@H](COC(=O)Cc3ccccc3)[C@@H](OC(=O)Cc3ccccc3)[C@@H]2O)c(=O)n1 | 0.13 µg/mL | 2.3 µM | 1.3 µM | 29% | inactive | – | – | – | – | – | – |
| CC(=O)O[C@H]1[C@H](O)[C@H](n2ccc(N)nc2=O)O[C@@H]1CO | 0.14 µg/mL (≈ 0.491 µM) | 0.58 µM | 1.45 µM | 19% | inactive | – | 20% | inactive | inactive | 14% | – |
| CCCCCC(=O)OC[C@H]1O[C@@H](n2ccc(N)nc2=O)[C@@H](O)[C@@H]1OC(=O)CCCCC | 0.07 µg/mL (≈ 0.159 µM) | 0.22 µM | 0.9 µM | 11% | inactive | – | – | – | inactive | 4% | – |
| CCCCCCCC(=O)OC[C@H]1O[C@@H](n2ccc(N)nc2=O)[C@@H](O)[C@@H]1OC(=O)CCCCCCC.Cl | 0.13 µg/mL | 0.22 µM | 2.6 µM | 20% | inactive | 46% | – | – | inactive | -28% | inactive |
| CCCCCCCCCCC(=O)O[C@H]1[C@H](O)[C@H](n2ccc(N)nc2=O)O[C@@H]1CO | 0.04 µg/mL (≈ 0.0972 µM) | 0.1 µM | 0.12 µM | > 125% | – | – | > 99% | – | – | > 127% | – |
| CCCCCCCCC(=O)OC[C@H]1O[C@@H](n2ccc(N)nc2=O)[C@@H](O)[C@@H]1OC(=O)CCCCCCCC.Cl | 0.08 µg/mL | 0.19 µM | 0.52 µM | 71% | inactive | – | – | – | – | – | – |
| CCCCCCCCCCCC(=O)OC[C@H]1O[C@@H](n2ccc(N)nc2=O)[C@@H](O)[C@@H]1OC(=O)CCCCCCCCCCC | 0.5 µg/mL (≈ 0.823 µM) | 2.05 µM | 7.2 µM | > 285% | Active | > 260% | – | – | – | – | – |
| CCCCCCCCCCCCCCCCCC(=O)OC[C@H]1O[C@@H](n2ccc(N)nc2=O)[C@@H](O)[C@@H]1OC(=O)CCCCCCCCCCCCCCCCC | 10 µg/mL (≈ 12.9 µM) | > 30 µM | > 30 µM | 124% | inactive | > 328% | – | – | – | – | – |
| CCCCCCCC/C=C/CCCCCCCC(=O)O[C@H]1[C@H](O)[C@H](n2ccc(N)nc2=O)O[C@@H]1CO | 0.05 µg/mL (≈ 0.0985 µM) | 0.94 µM | 1.5 µM | > 258% | – | – | – | – | – | > 246% | – |
| C=CCCCCCCCCC(=O)O[C@H]1[C@H](O)[C@H](n2ccc(N)nc2=O)O[C@@H]1CO | 0.05 µg/mL (≈ 0.122 µM) | 0.11 µM | 0.44 µM | 49% | inactive | > 52% | > 191% | – | – | – | – |
| CCCC(=O)O[C@H]1[C@H](O)[C@H](n2ccc(N)nc2=O)O[C@@H]1CO | 0.11 µg/mL (≈ 0.351 µM) | 1.2 µM | 2.8 µM | 13% | inactive | – | 22% | inactive | – | – | – |
